Test results published in ChEMBL document CHEMBL3124843, “Synthesis, cytostatic, antimicrobial, and anti-HCV activity of 6-substituted 7-(het)aryl-7-deazapurine ribonucleosides” (J Med Chem, 2014).
The source made the active and inactive calls. How the calls were made is not given here.

Assays:
[1] = test system: MRC5; assay: Cytostatic activity against human MRC5 cells after 72 hrs by MTT assay; assay type: ADME, cell-based; settings: MRC5, 72 h
How it was run: (§1)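 IC50 is the concentration that cuts cell growth by 50%, read by quantitative metabolic MTT staining after a 3-day treatment. The resistant sublines were made by raising the concentration of the cytotoxic drug step by step. CEM-DNR-bulk (daunorubicin-selected) stably overexpresses mrp-1. K562-TAX (paclitaxel-selected) expresses only mdr-1. HCT116p53−/− carries null p53 alleles. BJ and MRC-5 are nonmalignant fibroblasts.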

[2] = test system: Hepatitis C virus; assay: Antiviral activity against Hepatitis C virus subtype 1b infected in human HuH7 cells; assay type: functional, organism-based, Hepacivirus hominis; settings: genotype 1b, Huh-7
[3] = Cytotoxicity against human HuH7 cells infected with Hepatitis C virus subtype 1b; assay type: cell-based, Huh-7
[4] = test system: Enterococcus faecalis; assay: Antibacterial activity against Enterococcus faecalis CCM 4224 after 24 hrs; assay type: functional, organism-based
[5] = test system: HCT-116; assay: Cytostatic activity against p53-deficient human HCT116 cells after 72 hrs by MTT assay; assay type: functional, cell-based; settings: HCT-116, 72 h; how it was run: as §1
[6] = test system: HepG2; assay: Antiproliferative activity against human HepG2 cells after 72 hrs by XTT assay; assay type: functional, cell-based; settings: HepG2, 72 h
[7] = test system: BJ; assay: Cytostatic activity against human BJ cells after 72 hrs by MTT assay; assay type: ADME, cell-based; how it was run: as §1
[8] = test system: K562; assay: Cytostatic activity against paclitaxel-resistant human K562 cells after 72 hrs by MTT assay; assay type: functional, cell-based; settings: K562, 72 h; how it was run: as §1
[9] = test system: Pseudomonas aeruginosa; assay: Antibacterial activity against Pseudomonas aeruginosa CCM 3955 after 24 hrs; assay type: functional, organism-based
[10] = test system: HL-60; assay: Antiproliferative activity against human HL60 cells after 72 hrs by XTT assay; assay type: functional, cell-based; settings: HL-60, 72 h
How it was run: (§2)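 Antiproliferative test on HL-60 promyelocytic leukemia and HeLa S3 cervical carcinoma cells growing in liquid suspension.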

[11] = Cytotoxicity against human HuH7 cells infected with Hepatitis C virus subtype 2a; assay type: cell-based, Huh-7
[12] = test system: Candida albicans; assay: Antifungal activity against Candida albicans after 48 hrs; assay type: functional, organism-based
[13] = test system: Pseudomonas aeruginosa; assay: Antibacterial activity against multi-resistant Pseudomonas aeruginosa A/16575 after 24 hrs; assay type: functional, organism-based
[14] = test system: Candida tropicalis; assay: Antifungal activity against Candida tropicalis after 48 hrs; assay type: functional, organism-based
[15] = test system: Escherichia coli; assay: Antibacterial activity against multi-resistant Escherichia coli C/16702 after 24 hrs; assay type: functional, organism-based
[16] = test system: Staphylococcus aureus; assay: Antibacterial activity against Staphylococcus aureus CCM 3953 after 24 hrs; assay type: functional, organism-based
[17] = Cytostatic activity against human CEM-DNR-bulk cells after 72 hrs by MTT assay; assay type: functional, cell-based; how it was run: as §1
[18] = test system: Escherichia coli; assay: Antibacterial activity against Escherichia coli CCM 3954 after 24 hrs; assay type: functional, organism-based
[19] = Antiproliferative activity against human HeLaS3 cells after 72 hrs by XTT assay; assay type: functional, cell-based; settings: HeLa S3, 72 h; how it was run: as §2
[20] = test system: Pichia kudriavzevii; assay: Antifungal activity against Candida crusei after 48 hrs; assay type: functional, organism-based
[21] = test system: A549; assay: Cytostatic activity against human A549 cells after 72 hrs by MTT assay; assay type: functional, cell-based; settings: A549, 72 h; how it was run: as §1
[22] = test system: CCRF-CEM; assay: Cytostatic activity against human CCRF-CEM cells after 72 hrs by MTT assay; assay type: functional, cell-based; how it was run: as §1
[23] = test system: K562; assay: Cytostatic activity against human K562 cells after 72 hrs by MTT assay; assay type: functional, cell-based; settings: K562, 72 h; how it was run: as §1
[24] = test system: Staphylococcus aureus; assay: Antibacterial activity against methicillin-resistant Staphylococcus aureus MRSA 4591 after 24 hrs; assay type: functional, organism-based
[25] = test system: Candida parapsilosis; assay: Antifungal activity against Candida parapsilosis after 48 hrs; assay type: functional, organism-based
[26] = test system: Hepatitis C virus; assay: Antiviral activity against Hepatitis C virus subtype 2a infected in human HuH7 cells; assay type: functional, organism-based, Hepacivirus hominis; settings: genotype 2a, Huh-7
[27] = test system: Staphylococcus haemolyticus; assay: Antibacterial activity against methicillin-resistant Staphylococcus haemolyticus A/16568 after 24 hrs; assay type: functional, organism-based
[28] = test system: HCT-116; assay: Cytostatic activity against human HCT116 cells after 72 hrs by MTT assay; assay type: functional, cell-based; settings: HCT-116, 72 h; how it was run: as §1

Compound | IC50 [1] [µM] | EC50 [2] [µM] | CC50 [3] [µM] | Activity [4] | IC50 [5] [µM] | IC50 [6] [µM] | IC50 [7] [µM] | IC50 [8] [µM] | Activity [9] | IC50 [10] [µM] | CC50 [11] [µM] | Activity [12] | Activity [13] | Activity [14] | Activity [15] | Activity [16] | IC50 [17] [µM] | Activity [18] | IC50 [19] [µM] | Activity [20] | other results
Cc1ncnc2c1c(-c1ccsc1)cn2[C@@H]1O[C@H](CO)[C@@H](O)[C@H]1O | > 100 | 4.47 | > 44 | inactive | 1.43 | 4.72 | 96.9 | 5.55 | inactive | 0.35 | > 44 | inactive | inactive | inactive | inactive | inactive | 8.56 | inactive | 14.3 | inactive | IC50 [21]: > 20 µM; IC50 [22]: 11.2 µM; IC50 [23]: 0.32 µM; Activity [24]: inactive; Activity [25]: inactive; EC50 [26]: > 44 µM; Activity [27]: inactive; IC50 [28]: 0.46 µM
Cc1ncnc2c1c(-c1ccccc1)cn2[C@@H]1O[C@H](CO)[C@@H](O)[C@H]1O | > 100 | 34.8 | > 44 | inactive | 95.3 | > 20 | > 100 | > 20 | inactive | > 20 | > 44 | inactive | inactive | inactive | inactive | inactive | > 20 | inactive | > 20 | inactive | IC50 [21]: > 20 µM; IC50 [22]: > 20 µM; IC50 [23]: > 20 µM; Activity [24]: inactive; Activity [25]: inactive; EC50 [26]: > 44 µM; Activity [27]: inactive; IC50 [28]: > 100 µM
CNc1ncnc2c1c(-c1ccoc1)cn2[C@@H]1O[C@H](CO)[C@@H](O)[C@H]1O | > 100 | 35.9 | > 44 | inactive | > 20 | > 20 | 96.3 | > 20 | inactive | > 15 | > 44 | inactive | inactive | inactive | inactive | inactive | > 20 | inactive | > 20 | inactive | IC50 [21]: > 20 µM; IC50 [22]: > 20 µM; IC50 [23]: > 20 µM; Activity [24]: inactive; Activity [25]: inactive; EC50 [26]: > 44 µM; Activity [27]: inactive; IC50 [28]: > 20 µM
Nc1nc2c(c(-c3cc4ccccc4o3)cn2[C@@H]2O[C@H](CO)[C@@H](O)[C@H]2O)c(=O)[nH]1 | > 100 | > 44 | > 44 | inactive | > 100 | > 20 | > 100 | > 20 | inactive | > 20 | > 44 | inactive | inactive | inactive | inactive | inactive | > 20 | inactive | > 20 | inactive | IC50 [21]: > 100 µM; IC50 [22]: > 20 µM; IC50 [23]: > 20 µM; Activity [24]: inactive; Activity [25]: inactive; EC50 [26]: > 44 µM; Activity [27]: inactive; IC50 [28]: > 100 µM
